# Measured values taken from the RNAGym collection of RNA variant scans (doi:10.1126/science.aae0568).
# Variants at the floor of the assay were thinned out.
# B1: tRNA (parent)
# chain: GUUCCGUUGGCGUAAUGGUAACGCGUCUCCCUCCUAAGGAGAAGACUGCGGGUUCGAGUCCCGUACGGAACG
# Variants of: B1
# Test: yeast fitness relative to wild type (ratio to wild type); higher = fitter; tRNA-Arg(CCU), competitive growth, 37 C, YPD
# Method in brief: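 Amplicons of the tRNA-Arg(CCU) gene were sequenced, 100-nucleotide paired-end, from the start population and from each end population of a pooled yeast competition. The competition, in six parallel replicates, lasted 24 hours in YPD at 37°C. Fitness relative to wild type was calculated from changes in genotype frequencies. Genotypes had to have ≥ 100 starting reads, and estimates < 0.5 were set to 0.5.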
row,Variant,yeast fitness
1,C5U U19A G25C A43U,0.758
2,C5U U19A G38C C62G G68C,0.62
3,C5U U19A G48A,0.741
4,C5U U19A G51C G58A,≤ 0.5
5,C5U U19C,0.963
6,C5U U19C A37G G63C,≤ 0.5
7,C5U U19C A43U,1.09
8,C5U U19C C24G C61A A70G,≤ 0.5
9,C5U U19C C29U A42C A57G,≤ 0.5
10,C5U U19C C55A G58C,≤ 0.5
11,C5U U19C C66G,0.606
12,C5U U19C C66U,0.82
13,C5U U19C G52A,0.625
14,C5U U19C G56C U59A A65G,≤ 0.5
15,C5U U19C G67C A70U,≤ 0.5
16,C5U U19C U26A C62A,≤ 0.5
17,C5U U19C U28A C66U G68A,≤ 0.5
18,C5U U19G A37G C66U A69U,0.547
19,C5U U26A C46G,0.717
20,C5U U26A G48C A57G,≤ 0.5
21,C5U U26A G56C A65C,0.53
22,C5U U26C,0.862
23,C5U U26C A36C U64A,≤ 0.5
24,C5U U26G C33G G50C,≤ 0.5

row,Variant,yeast fitness
1,C5U U26G G58A,0.924
2,C5U U28A A69C,0.541
3,C5U U28C A36C A40C A42U,≤ 0.5
4,C5U U28C C29G,≤ 0.5
5,C5U U28C C29G C61U,0.563
6,C5U U28C C46A C66G,0.534
7,C5U U28C C61U,0.705
8,C5U U28G A40C,0.613
9,C5U U28G A42U,≤ 0.5
10,C5U U28G C29U G50C,≤ 0.5
11,C5U U28G C30G A40C A42U,≤ 0.5
12,C5U U32A C34A A65C,≤ 0.5
13,C5U U32C A42G,0.531
14,C5U U32C A57C,0.583
15,C5U U32C A70U,0.66
16,C5U U32C C33U C62U A65G,≤ 0.5
17,C5U U32C C49G G68C,0.593
18,C5U U32C G39A C60U C61G G68C,≤ 0.5
19,C5U U32G A36U,≤ 0.5
20,C5U U32G A36U G68C,≤ 0.5
21,C5U U32G C33G,≤ 0.5
22,C5U U32G G63C C66U,≤ 0.5
23,C5U U35A A36G,0.673
24,C5U U35A G48C C61U,0.57

row,Variant,yeast fitness
1,C5U U35C A36G,0.801
2,C5U U35C A69U,0.536
3,C5U U35C C62U G68C,≤ 0.5
4,C5U U35G A65U,0.576
5,C5U U35G U47A G48A A65U,0.557
6,C5U U47A,1.06
7,C5U U47A G48C G51A,≤ 0.5
8,C5U U47A G48C G51A C61A,0.564
9,C5U U47C G51A,0.548
10,C5U U47G G50C,0.575
11,C5U U53G,0.617
12,C5U U53G C62A,≤ 0.5
13,C5U U64A G67U,≤ 0.5
14,G6A,0.965
15,G6A A14C A42U G56A G63C,0.511
16,G6A A14C A42U G63C,≤ 0.5
17,G6A A14C G41A A42U G56A G63C,0.665
18,G6A A14C G58A,0.613
19,G6A A14G C24A C31U A40U A70G,≤ 0.5
20,G6A A14G C31U A36G,≤ 0.5
21,G6A A14G C33A G39C,≤ 0.5
22,G6A A14G C49U,0.57
23,G6A A14U A15U C31G,0.668
24,G6A A14U A57G U59C,≤ 0.5

row,Variant,yeast fitness
1,G6A A14U A57G U64G,≤ 0.5
2,G6A A14U C31G G38A,≤ 0.5
3,G6A A14U C55A,0.552
4,G6A A14U U64G,0.664
5,G6A A15C A20G,≤ 0.5
6,G6A A15C A20U,0.56
7,G6A A15C A36C A42U A43G C55G C61U,≤ 0.5
8,G6A A15C A36U A65C,≤ 0.5
9,G6A A15C C22G A43C G50A,≤ 0.5
10,G6A A15C C22U C33G C62A G63C,0.753
11,G6A A15C C27A C61G A70U,0.579
12,G6A A15C C27A C61G U64C A70U,≤ 0.5
13,G6A A15C U16A A21G U26A C30U C61A A69U,≤ 0.5
14,G6A A15G A65U,0.607
15,G6A A15G C46U C66U,0.77
16,G6A A15G U28G A42U G48A,≤ 0.5
17,G6A A15G U54G C55U,≤ 0.5
18,G6A A15U G23A,0.525
19,G6A A15U U59A G68C,≤ 0.5
20,G6A A20C A40C A42U G56A C66G,≤ 0.5
21,G6A A20C A70U,0.739
22,G6A A20C C34A A45U C46U A57C,≤ 0.5
23,G6A A20C C46G,0.696
24,G6A A20C C61G G68C,≤ 0.5

row,Variant,yeast fitness
1,G6A A20C C66A,0.549
2,G6A A20C G23C C27A,≤ 0.5
3,G6A A20G,0.897
4,G6A A20G A21G C29G,≤ 0.5
5,G6A A20G A36G C49G,≤ 0.5
6,G6A A20G A45G,0.803
7,G6A A20G C24U,0.612
8,G6A A20G C31G C46U G67A,≤ 0.5
9,G6A A20G C49A,0.616
10,G6A A20G C60G,≤ 0.5
11,G6A A20U C27A A57U C62A,≤ 0.5
12,G6A A20U C46A C55G,≤ 0.5
13,G6A A20U C49U G50U,≤ 0.5
14,G6A A20U G25A,0.574
15,G6A A21C A42G,0.692
16,G6A A21C C33G,≤ 0.5
17,G6A A21C C49A A70G,≤ 0.5
18,G6A A21C U47A C61A A70C,≤ 0.5
19,G6A A21G,0.965
20,G6A A21G C46A C55U G56A,≤ 0.5
21,G6A A21G C49U,0.791
22,G6A A21G G23A G58C,≤ 0.5
23,G6A A21U C62U,≤ 0.5
24,G6A A36C A37G G52A A70U,≤ 0.5

row,Variant,yeast fitness
1,G6A A36C A40U,≤ 0.5
2,G6A A36G A43C A69C,≤ 0.5
3,G6A A36U A37G A40C C66U,≤ 0.5
4,G6A A36U C49G C62U,≤ 0.5
5,G6A A36U C66A G68C,≤ 0.5
6,G6A A37C,0.824
7,G6A A37C A40G,≤ 0.5
8,G6A A37U A40C,≤ 0.5
9,G6A A37U C62U,≤ 0.5
10,G6A A40C G41C G68C,≤ 0.5
11,G6A A40G,0.842
12,G6A A40G A42G U59C,0.675
13,G6A A40U C46A,0.657
14,G6A A40U C55G G63C,≤ 0.5
15,G6A A40U U53A C61A A65U A69U,0.511
16,G6A A42C,0.894
17,G6A A42C A70G,≤ 0.5
18,G6A A42C U53G G67C,≤ 0.5
19,G6A A42G,0.848
20,G6A A42G C61G C66A,≤ 0.5
21,G6A A42U,0.784
22,G6A A42U C62A,0.53
23,G6A A43C C62A,0.551
24,G6A A45C A70G,0.536

row,Variant,yeast fitness
1,G6A A45C C46G G51C,≤ 0.5
2,G6A A45C C55G C61U,≤ 0.5
3,G6A A45G,0.928
4,G6A A45U G48A C55A,≤ 0.5
5,G6A A57C,0.627
6,G6A A57C A65C,0.541
7,G6A A57C A65C A70C,0.609
8,G6A A57G,0.929
9,G6A A57U,0.629
10,G6A A57U G68U A70G,≤ 0.5
11,G6A A65C,0.945
12,G6A A69C,0.866
13,G6A C11A A14C U19C U32A A42C,0.664
14,G6A C11A A20G C62A,≤ 0.5
15,G6A C11A A37G G68C,0.562
16,G6A C11A A40G,≤ 0.5
17,G6A C11A A40G G56C,≤ 0.5
18,G6A C11A A40G G56C A65C G67A,≤ 0.5
19,G6A C11A A57C G68A,0.549
20,G6A C11A C22G,≤ 0.5
21,G6A C11A C24U,≤ 0.5
22,G6A C11A C46G,≤ 0.5
23,G6A C11A C49U A65G,≤ 0.5
